According to ChEMBL document CHEMBL2407024, “Antimicrobial activity of imidazo[1,5-a]quinoxaline derivatives with pyridinium moiety” (Eur J Med Chem, 2013):
In brackets after ≈: the same amount, converted by molar mass. Non-standard residues stand in square brackets, D forms with d. Residues, ends and D or L forms follow the SMILES beside them. Orn = NCCC[C@H](N)C(=O)O

Experiments:
Candida albicans [1] = assay: Antifungal activity against Candida albicans 885-653 measured every 24 hrs for 14 days by conventional dilution method; format: functional
Method in brief: (§1)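 Dilution assay in Sabouraud dextrose broth, inoculum 2 × 10^3–4 cfu/ml. MIC is the lowest concentration with no visible growth after 14 days of incubation. Run alongside a positive growth control and standard drug controls. Tests in duplicate, repeated twice.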

[2] = system: Trichophyton mentagrophytes; assay: Antifungal activity against Trichophyton mentagrophytes measured every 24 hrs for 14 days by conventional dilution method; format: functional; method in brief: as §1
Aspergillus niger [3] = assay: Antifungal activity against Aspergillus niger BKMF-1119 measured every 24 hrs for 14 days by conventional dilution method; format: functional; method in brief: as §1
Escherichia coli [4] = assay: Antibacterial activity against Escherichia coli F-50 measured every 24 hrs for 5 days by conventional dilution method; format: functional
Method in brief: (§2)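 Broth dilution in nutrient broth, inoculum 3 × 10⁵ cfu/ml. MIC is the lowest concentration showing no growth, read visually every 24 h over 5 days. Run alongside a positive growth control and standard drug controls. Tests in duplicate, repeated twice.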

Bacillus cereus [5] = assay: Antibacterial activity against Bacillus cereus 8035 measured every 24 hrs for 5 days by conventional dilution method; format: functional; method in brief: as §2
Staphylococcus aureus [6] = assay: Antibacterial activity against Staphylococcus aureus 209p measured every 24 hrs for 5 days by conventional dilution method; format: functional; method in brief: as §2
Pseudomonas aeruginosa [7] = assay: Antibacterial activity against Pseudomonas aeruginosa 9027 measured every 24 hrs for 5 days by conventional dilution method; format: functional; method in brief: as §2
[8] = Acute toxicity in ip dosed mouse; format: organism-based; conditions: in vivo
Method in brief: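 Mice; each compound given at 5 dose levels, 10 animals per dose (n = 50 per compound). Animals observed for 72 h; toxicity expressed as average lethal dose (LD50) calculated from mortality across dose groups.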

Candida albicans [9] = assay: Fungicidal activity against Candida albicans 885-653 after 6 hrs; format: functional; conditions: 885-653, 6 h
Method in brief: (§3)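 Tubes of test compound (5 to 500 per ml, 1 mL in nutrient agar) with fungi were incubated at 26 °C for 6 h. Inocula were then prepared in Sabouraud dextrose broth and incubated at 26 °C. The fungicidal concentration is the one giving total cell death.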

[10] = system: Trichophyton mentagrophytes; assay: Fungicidal activity against Trichophyton mentagrophytes after 6 hrs; format: functional; method in brief: as §3
Aspergillus niger [11] = assay: Fungicidal activity against Aspergillus niger BKMF-1119 after 6 hrs; format: functional; conditions: BKMF-1119, 6 h; method in brief: as §3
Pseudomonas aeruginosa [12] = assay: Bactericidal activity against Pseudomonas aeruginosa 9027 after 4 hrs; format: functional; conditions: Pseudomonas aeruginosa, 9027, 4 h
Method in brief: (§4)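 Tubes contained 1 mL test compound in nutrient agar, 5 to 500 per ml. Bacteria in normal saline broth (3 × 10⁵ cfu/ml, 1 mL) were added and held 4 h, then transferred onto meal-peptone agar plates and incubated at 37 °C. MBC is the dilution giving total cell death.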

Escherichia coli [13] = assay: Bactericidal activity against Escherichia coli F-50 after 4 hrs; format: functional; conditions: F-50, 4 h; method in brief: as §4
Bacillus cereus [14] = assay: Bactericidal activity against Bacillus cereus 8035 after 4 hrs; format: functional; conditions: Bacillus cereus, 8035, 4 h; method in brief: as §4
Staphylococcus aureus [15] = assay: Bactericidal activity against Staphylococcus aureus 209p after 4 hrs; format: functional; method in brief: as §4

Row | SMILES | MIC (Candida albicans [1]) | MIC [2] | MIC (Aspergillus niger [3]) | MIC (Escherichia coli [4]) | MIC (Bacillus cereus [5]) | MIC (Staphylococcus aureus [6]) | MIC (Pseudomonas aeruginosa [7]) | LD50 [8] | MFC (Candida albicans [9]) | MFC [10] | MFC (Aspergillus niger [11]) | MBC (Pseudomonas aeruginosa [12]) | MBC (Escherichia coli [13]) | MBC (Bacillus cereus [14]) | MBC (Staphylococcus aureus [15])
1 | CCCCCCn1c(=O)c2c(-c3ccccc3)nc(-c3ccc[n+](Cc4cccc(C[n+]5cccc(-c6nc(-c7ccccc7)c7c(=O)n(CCCCCC)c8ccccc8n67)c5)c4)c3)n2c2ccccc21.[Br-].[Br-] | 15.6 µg/mL | > 500 µg/mL | > 500 µg/mL | > 500 µg/mL | 62.5 µg/mL | 12.5 µg/mL | > 500 µg/mL |  |  |  |  |  |  |  | 
2 | CCCCCCCCCn1c(=O)c2c(-c3ccccc3)nc(-c3ccc[n+](Cc4cccc(C[n+]5cccc(-c6nc(-c7ccccc7)c7c(=O)n(CCCCCCCCC)c8ccccc8n67)c5)c4)c3)n2c2ccccc21.[Br-].[Br-] | 7.8 µg/mL | 500 µg/mL | > 500 µg/mL | 500 µg/mL | 15.6 µg/mL | 3.9 µg/mL | > 500 µg/mL | 108 mg/kg |  |  |  |  |  |  | 
3 | O=c1c2c(-c3ccccc3)nc3n2c2ccccc2n1CCCCCCCCCCn1c(=O)c2c(-c4ccccc4)nc(n2c2ccccc21)-c1ccc[n+](c1)Cc1cccc(c1)C[n+]1cccc-3c1.[Br-].[Br-] | 250 µg/mL | > 500 µg/mL | > 500 µg/mL | > 500 µg/mL | > 500 µg/mL | 125 µg/mL | > 500 µg/mL |  |  |  |  |  |  |  | 
4 | Cn1c(=O)c2c(-c3ccccc3)nc(-c3ccc[n+](Cc4ccccc4)c3)n2c2ccccc21.[Cl-] | 62.5 µg/mL | 500 µg/mL | > 500 µg/mL | > 500 µg/mL | 125 µg/mL | 31.3 µg/mL | > 500 µg/mL |  |  |  |  |  |  |  | 
5 | CCCn1c(=O)c2c(-c3ccccc3)nc(-c3ccc[n+](Cc4ccccc4)c3)n2c2ccccc21.[Cl-] | > 500 µg/mL | > 500 µg/mL | > 500 µg/mL | > 500 µg/mL | 125 µg/mL | 62.5 µg/mL | > 500 µg/mL |  |  |  |  |  |  |  | 
6 | CCCCCCCCCn1c(=O)c2c(-c3ccccc3)nc(-c3ccc[n+](Cc4ccccc4)c3)n2c2ccccc21.[Cl-] | 3.9 µg/mL | 500 µg/mL | > 500 µg/mL | > 500 µg/mL | 12.5 µg/mL | 1.95 µg/mL | > 500 µg/mL |  | 500 µg/mL | > 500 µg/mL | > 500 µg/mL | > 500 µg/mL | > 500 µg/mL | > 500 µg/mL | 50 µg/mL
7 | CCCCCCCCCCCCCCCCCCn1c(=O)c2c(-c3ccccc3)nc(-c3ccc[n+](Cc4ccccc4)c3)n2c2ccccc21.[Cl-] | > 500 µg/mL | > 500 µg/mL | > 500 µg/mL | > 500 µg/mL | > 500 µg/mL | 500 µg/mL | > 500 µg/mL |  |  |  |  |  |  |  | 
8 | C[C@@H]1[C@H](O)[C@@H](C)/C=C/C=C/C=C/C=C/C=C/C=C/C=C/[C@H](O[C@@H]2O[C@H](C)[C@@H](O)[C@H](N)[C@@H]2O)C[C@@H]2O[C@](O)(C[C@@H](O)C[C@@H](O)[C@H](O)CC[C@@H](O)C[C@@H](O)CC(=O)O[C@H]1C)C[C@H](O)[C@H]2C(=O)O [AMPHOTERICIN B] | 0.97 µg/mL (≈ 1.05 µM) | 3.13 µg/mL (≈ 3.39 µM) | 20 µg/mL (≈ 21.6 µM) |  |  |  |  | 27.7 mg/kg | 50 µg/mL (≈ 54.1 µM) | 250 µg/mL (≈ 271 µM) | 250 µg/mL (≈ 271 µM) |  |  |  | 
9 | O=C(O)c1cn(C2CC2)c2cc(N3CCNCC3)c(F)cc2c1=O [CIPROFLOXACIN] |  |  |  |  | 0.25 µg/mL (≈ 0.754 µM) | 0.25 µg/mL (≈ 0.754 µM) |  |  |  |  |  | 0.5 µg/mL (≈ 1.51 µM) | 0.5 µg/mL (≈ 1.51 µM) | 0.25 µg/mL (≈ 0.754 µM) | 0.25 µg/mL (≈ 0.754 µM)
10 | Clc1ccccc1C(c1ccccc1)(c1ccccc1)n1ccnc1 [CLOTRIMAZOLE] | 0.39 µg/mL (≈ 1.13 µM) | 3.13 µg/mL (≈ 9.08 µM) |  |  |  |  |  |  | 0.39 µg/mL (≈ 1.13 µM) | 3.13 µg/mL (≈ 9.08 µM) |  |  |  |  | 
11 | CC(C)C[C@@H]1NC(=O)[C@H](CCCN)NC(=O)[C@H](C(C)C)NC(=O)[C@@H]2CCCN2C(=O)[C@@H](Cc2ccccc2)NC(=O)[C@H](CC(C)C)NC(=O)[C@H](CCCN)NC(=O)[C@H](C(C)C)NC(=O)[C@@H]2CCCN2C(=O)[C@@H](Cc2ccccc2)NC1=O [GRAMICIDIN S] (cyclo(L[dF]PV[Orn]L[dF]PV[Orn])) |  |  |  |  |  |  |  | 26 mg/kg |  |  |  |  |  |  | 
12 | CCn1cc(C(=O)O)c(=O)c2cc(F)c(N3CCNCC3)cc21 [NORFLOXACIN] |  |  |  | 1.5 µg/mL (≈ 4.7 µM) | 7.8 µg/mL (≈ 24.4 µM) | 2.42 µg/mL (≈ 7.58 µM) | 3 µg/mL (≈ 9.39 µM) |  |  |  |  | 5 µg/mL (≈ 15.7 µM) | 5 µg/mL (≈ 15.7 µM) | 12.5 µg/mL (≈ 39.1 µM) | 5 µg/mL (≈ 15.7 µM)
13 | CC1COc2c(N3CCN(C)CC3)c(F)cc3c(=O)c(C(=O)O)cn1c23 (stereo unspecified) [OFLOXACIN] |  |  |  |  | 1.5 µg/mL (≈ 4.15 µM) | 0.97 µg/mL (≈ 2.68 µM) | 3.1 µg/mL (≈ 8.58 µM) |  |  |  |  |  |  |  | 
